# This excerpt belongs to a sample that is enriched for hits.
# CHOP inhibitor: inhibitors of CHOP induction in ER stress response; 220,000 compounds, 3.8% hits; CHO-K1 CHOP-promoter luciferase, tunicamycin-induced, 15-18 h; inhibition, % at 10 µM;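 active means compounds that reduced the stress-induced luciferase reporter signal by more than about 70% of percent inhibition, limit read from the data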;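 further: 0% = tunicamycin plus vehicle and 100% = wells without tunicamycin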
# 697 NFkB inh: lowers PMA/ionomycin-induced NF-kB signal in 697 B cells; inhibition, % at 4 µM; 697 B-cell NF-kB luciferase reporter, 16 h; 330,000 compounds, 0.33% hits; in the data active means inhibition above about 35%
# UPR CHOP act: activators of apoptotic arm of unfolded protein response (CHOP); CHO-CHOP luciferase reporter, UPR activation, luminescence; percent of tunicamycin response over DMSO baseline; activation, % at 10 µM; AID 449763; 330,000 compounds, 0.34% hits;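 active means at 10 µM dose, activation of 40% or more, normalized to positive control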;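 further: 100% = tunicamycin at 10 µg/mL and 0% = DMSO alone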
#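 Test system: CHO CHOP reporter cells. Input: 500 CHO-CHOP cells per well. Medium: F12 with 10% FBS. Technique: luciferase luminescence. Measure: percent activation relative to tunicamycin control. Dosing: 10 µM compound, 0.5% DMSO. Timing: 16-18 h cell attachment, then 6 h compound exposure, 37 °C.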
# Jurkat NFkB inh: lowers PMA/ionomycin-induced NF-kB signal in Jurkat cells | AID 435003 | inhibition, % at 4 µM | 330,000 compounds, 0.53% hits | PMA/ionomycin-induced NF-kB luciferase reporter, luminescence; in the data active means inhibition above about 50%
# XBP1 UPR activ: activators of adaptive arm of unfolded protein response (XBP1) | 330,000 compounds, 0.33% hits | CHO-XBP1 luciferase reporter, IRE1-XBP1 UPR activation, luminescence; percent of tunicamycin response, DMSO as zero | AID 463104 | activation, % at 20 µM;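 active means versus positive control, 20 µM dose yields 30% or more activation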;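 further: 100% = tunicamycin at 10 µg/mL and 0% = DMSO only wells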
#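 Assay system: IRE1-XBP1 luciferase reporter CHO line. Input: 1000 cells/well. Buffer or medium: F12 with 10% serum. Doses: 20 µM, 1% DMSO. Times: overnight seeding at 37 °C, 6 h compound treatment at 37 °C. Technique: Steady-Glo luciferase glow luminescence, 10 min after reagent addition.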
# Jurkat NFkB conf: lowers PMA/ionomycin-induced NF-kB signal in Jurkat cells. shares compounds with Jurkat NFkB inh. inhibition, % at 4 µM. 2,700 compounds, 27% hits. Jurkat NF-kB luciferase, 16 h;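 active means inhibition reaching about 45% at 4 µM in either replicate, limit read from the data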;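 further: plate controls were PMA/ionomycin stimulated DMSO wells for no effect and unstimulated DMSO wells for full effect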
# Starred values were filed as active, the others as inactive; . = not tested or not shown.
SMILES,CHOP inhibitor,697 NFkB inh,UPR CHOP act,Jurkat NFkB inh,XBP1 UPR activ,Jurkat NFkB conf
O=C(Nc1ccc(Oc2ccccc2)nc1)C1CCCCN1Cc1ccco1 (configuration not stated),.,-65,2,53*,-1,5
COCCCNC(=O)C[C@H]1C[C@H](C(=O)N(C(C)C)C(C)C)[C@@]2(C)c3[nH]c4cc(CCC(=O)N(C)C)ccc4c3CCN2C1=O,.,7,2,.,1,.
CC(C)c1cccc(C(C)C)c1NC(=S)Nc1cccc(Cl)c1,27,-1,0,16,-3,.
COc1ccc(NC(=S)NN(C)C(=S)Nc2ccc(OC)cc2)cc1,12,-49,0,65*,-2,-2
O=C(CSc1nnc(NC(=O)C2CC(=O)N(c3ccc(F)cc3)C2)s1)NCC1CCCO1 (configuration not stated),.,15,1,15,-7,.
COc1cccc(CC(=O)N(CCC2=CCCCC2)c2c(N)n(Cc3ccccc3)c(=O)[nH]c2=O)c1,.,17,1,5,-1,.
CCCCC(=O)Nc1nc(C)c(-c2csc(Nc3ccccc3OC)n2)s1,58,15,2,18,2,.
Cc1ccc(S(=O)(=O)N2CCN(C3CC4CCC3C4)CC2)cc1 (configuration not stated),.,14,0,17,-3,.
COc1ccc(/C=C/C(=O)NCc2cccnc2)cc1,15,4,2,-17,-1,.
Nc1ccc2oc(-c3cccc(Br)c3)nc2c1,24,-182,6,-177,2,-38
O=C(Nc1ccc2c(c1)OCO2)N1CCN(c2ccccc2)CC1,-5,-17,1,-15,-2,.
CCOC(=O)c1c(C)nc2ccccc2c1-c1ccccc1,36,-12,0,-3,-1,.
O=C(CCN1CCCCC1)c1ccccc1,-11,-3,0,-3,-3,.
CC1(C)CC(NC(=O)c2ccc(Cl)c(S(=O)(=O)N(Cc3ccccc3)c3ccccc3)c2)CC(C)(C)N1,.,4,4,71*,6,6
CCOc1ccc(S(=O)(=O)N2CCN=C2c2ccccc2)cc1,.,-65,2,54*,-1,12
Cc1ccc(O)c(NC(=O)c2cc(-c3ccc(F)cc3)on2)c1,-11,-66,6,71*,2,-11
N=c1c(C(=O)NCc2ccc(F)cc2)cc2c(=O)n3ccccc3nc2n1Cc1ccco1,-95,-26,2,59*,20,26
Cc1nn(-c2ccccc2)c(C)c1/C=N/NC(=O)c1cc(-c2ccc(Cl)s2)[nH]n1,-30,-3,-1,72*,20,34
O=C(CN1CCN(c2ccccn2)CC1)Nc1cccc(Br)c1,.,-1,0,3,-1,.
O=S(=O)(NC1CCCCC1Nc1ccc(Cl)cc1)c1ccccc1 (configuration not stated),51,6,3,-2,-3,.
COc1ccc(Nc2nc(-c3ccccc3)nc3ccccc23)cc1S(=O)(=O)N1CCOCC1,36,22,5,21,15,.
